This note sets out measurements from ChEMBL document CHEMBL2029228, “Antimalarial activity of 9a-N substituted 15-membered azalides with improved in vitro and in vivo activity over azithromycin” (J Med Chem, 2012).

The structures appear in SMILES notation. Active and inactive are the calls of the source.

Data set [1] is described as follows: Fraction unbound in CD1 mouse plasma at 5 mg/kg, iv. Format: ADME, organism-based. Set-up: dose 5 mg/kg, route intravenous. In outline:
(§1)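 Fraction unbound measured in mouse plasma by ultrafiltration at 1 μg/mL. Unbound clearance = blood clearance/fu, assuming blood/plasma ratio of 1. Blood clearance comes from male CD-1 mice dosed IV at 5 mg/kg, with tail-vein sampling up to 24 h and LC-MS/MS analysis.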

For data set [2], the system named is Liver microsomes. Put plainly: Intrinsic clearance in human liver microsomes assessed per gram of liver at 1 uM after 60 mins at pH 7.4 by LC-MS/MS analysis. Format: ADME, Microsome. Conditions: pH 7.4, 1 h. In outline:
(§2)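 Liver microsomes (0.5 mg protein/mL) in 50 mM potassium phosphate pH 7.4 with 1.0 μM compound at 37 °C for 60 min. Reaction started with NADP/glucose-6-phosphate/MgCl₂/G6PDH cofactor mix; solvent 1% final. LC-MS/MS read-out. CLi from first-order elimination constant by nonlinear regression, corrected for incubation volume, assuming 52.5 mg microsomal protein/g liver.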
(In general: Liver microsomes are vesicles of endoplasmic reticulum, rich in cytochrome P450 enzymes.)

Data set [3] concerns Plasmodium berghei. Put plainly: Antimalarial activity against Plasmodium berghei KBG173 infected in mouse assessed as increase in mouse survival time at 5 mg/kg, iv BID administered on day 3, 4 and 5 post infection relative to azithromycin. The format is functional. Put shortly: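 Male mice (24−30 g) inoculated intraperitoneally with 5 × 10⁶ P. berghei KBG-173-infected erythrocytes; parasitemia 1.0–3.7% by day 3. IV dosing twice daily on days 3, 4 and 5 post-infection. Read-out is the survival time of the last animal alive. Mice blood-smear negative on day 31 counted as cured; mice losing ≥20% body weight sacrificed.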

For data set [4], the system named is Liver microsomes. The data set is described as follows: Intrinsic clearance in rat liver microsomes assessed per gram of liver at 1 uM after 60 mins at pH 7.4 by LC-MS/MS analysis. The format is ADME, Microsome. Particulars: pH 7.4, 1 h. Put shortly: as §2
A short description of data set [5]: Oral bioavailability in CD1 mouse at 25 mg/kg. Conditions: in vivo. The format is ADME, organism-based. In outline:
(§3)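 Male CD-1 mice (N = 3 per route) dosed IV at 5 mg/kg or orally at 25 mg/kg while fasted, mostly in saline (2.5 mg/mL). Tail-vein blood taken up to 24 h, cardiac puncture at 30 h. Samples hemolyzed, protein-precipitated with acetonitrile plus internal standard, analysed by positive ESI LC-MS/MS.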

Data set [6] can be described thus: Half life in CD1 mouse at 5 mg/kg, iv. Conditions: CD1, mouse, in vivo. Set-up: dose 5 mg/kg, route intravenous. Format: ADME, organism-based. In outline:
as §3

The next data set deals with Mus musculus. The data set is described as follows: Unbound clearance in CD1 mouse at 5 mg/kg, iv. Format: ADME, organism-based. Set-up: dose 5 mg/kg, route intravenous. Conditions: in vivo. In outline: as §1
A short description of data set [7]: (§4) Plasma protein binding in mouse at 1 ug/ml after 30 mins. Particulars: read-out: PPB (converted). Format: ADME, cell-free. Put shortly: (§5)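 Ultrafiltration on mouse plasma preincubated 15 min at 37 °C, compound spiked to 1 μg/mL final. Aliquots taken at 0 and 15 min, remainder spun through a 10 kDa filter for 30 min at 37 °C, 2850 g. Filtrate deproteinized and analysed by LC-MS/MS.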

For the next data set, the system named is Plasmodium falciparum. Put plainly: Antimalarial activity against mefloquine-resistant Plasmodium falciparum TM91C235 assessed as [3H]hypoxanthine incorporation after 48 hrs. Format: functional, organism-based. Put shortly:
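Tritiated hypoxanthine incorporation assay (Desjardins method, Milhous modification) with 48 h drug exposure. Uses P. falciparum clone TM91C235 (Southeast Asian, mefloquine-resistant). Compounds 2-fold diluted over 11 concentrations. IC50 derived by nonlinear logistic dose-response fitting, averaged where multiple runs were done.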

A further data set has as its system Liver. The data set is described as follows: Intrinsic clearance in mouse liver microsomes assessed per gram of liver at 1 uM after 60 mins at pH 7.4 by LC-MS/MS analysis. Conditions: pH 7.4, 1 h. Format: ADME, Microsome. In outline:
as §2

The nature of data set [8]: Volume of distribution at steady state in CD1 mouse at 5 mg/kg, iv. The format is ADME, organism-based. On the set-up: dose 5 mg/kg, route intravenous. Conditions: in vivo, read-out: Vdss. In outline:
as §3

Data set [9] can be described thus: Clearance at steady state in CD1 mouse at 5 mg/kg, iv. Format: ADME, organism-based. Set-up: dose 5 mg/kg, route intravenous. Particulars: in vivo, read-out: CLss. In outline:
as §3

The next data set relates to HepG2. The data set is described as follows: Cytotoxicity against human HepG2 cells after 24 hrs by MTS assay. The format is cell-based. Particulars: HepG2, 24 h. In outline: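 HepG2 cells kept in RPMI 1640 with 10% FBS plus antibiotics at 37 °C, 5% CO₂. 50 000 cells per well exposed to 10 two-fold serial dilutions for 24 h. MTS reagent then added for 2 h more, absorbance read at 490 nm, IC50 derived.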
For orientation: Tetrazolium assays rely on reduction of a dye to a coloured formazan, in cell work by metabolically active cells.

For a further data set, the system named is Plasma. The data set is described as §4. Format: ADME, cell-free. Conditions: 0.5 h. Put shortly: as §5
The subject of data set [10] is Plasmodium berghei. Put plainly: Antimalarial activity against Plasmodium berghei KBG173 infected in mouse assessed as cured mouse at 5 mg/kg, iv BID administered on day 3, 4 and 5 post infection measured up to day 31. Format: functional, organism-based. On the set-up: dose 5 mg/kg. Put shortly: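 Male mice (24–30 g) inoculated intraperitoneally with 5 × 10⁶ P. berghei KBG-173-infected erythrocytes; parasitemia about 1.0–3.7% by day 3. Dosing twice daily on days 3–5 postinfection. Blood smears negative on day 31 counted as cured, scored as cured/total mice (5 per dose). Mice losing ≥20% body weight sacrificed.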

A short description of data set [11]: Aqueous solubility of the compound. Format: physicochemical. Conditions: buffer.

For the molecule `CC[C@H]1OC(=O)[C@H](C)[C@@H](O[C@H]2C[C@@](C)(OC)[C@@H](O)[C@H](C)O2)[C@H](C)[C@@H](O[C@@H]2O[C@H](C)C[C@H](N(C)C)[C@H]2O)[C@](C)(O)C[C@@H](C)CN(CCCNCc2ccnc3ccccc23)[C@H](C)[C@@H](O)[C@]1(C)O`, the fraction unbound in data set [1] was determined as 0.57. The CLint in the data set on Liver microsomes [2], in the data set with Liver microsomes [4] and with Liver was below 0.6 mL/min/g each time. In addition, the Survival with Plasmodium berghei [3] amounted to 3 days. In addition, in data set [5], the bioavailability is 19.5%. This molecule also showed a half-life in data set [6] of 8.7 h. In addition, in the data set with Mus musculus, the CL free came out at 18 mL/min/kg. Further, the fraction unbound at 0.5 h, 1 ug/ml in data set [7] is 0.57. The IC50 is 165 nM in the data set on Plasmodium falciparum and above 50000 nM in the data set with HepG2. Moreover, in [8], the Vd was 4.9 L/kg. For the same molecule, the clearance in data set [9] was 10.2 mL/min/kg.

In data set [1], `CC[C@H]1OC(=O)[C@H](C)[C@@H](O[C@H]2C[C@@](C)(OC)[C@@H](O)[C@H](C)O2)[C@H](C)[C@@H](O[C@@H]2O[C@H](C)C[C@H](N(C)C)[C@H]2O)[C@](C)(O)C[C@@H](C)CN(CCCNc2ccnc3ccccc23)[C@H](C)[C@@H](O)[C@]1(C)O` [listing 1 of 2 here] displayed a fraction unbound of 0.39. The CLint in the data set with Liver microsomes [2], in the data set on Liver microsomes [4] and with Liver was below 0.6 mL/min/g each time. In the data set with Plasmodium berghei [3], the Survival was 3 days. This molecule also yielded a bioavailability in data set [5] of 1.7%. Further, in [6], the half-life was 14.4 h. The CL free in the data set on Mus musculus is 20 mL/min/kg. This molecule showed a PPB in the data set with Plasma of 43%. Moreover, the IC50 is 25 nM in the data set on Plasmodium falciparum and above 50000 nM in the data set on HepG2. Further, in [8], the Vd was 4.9 L/kg. Besides, the clearance in [9] was 7.7 mL/min/kg.

In turn, `CC[C@H]1OC(=O)[C@H](C)[C@@H](O[C@H]2C[C@@](C)(OC)[C@@H](O)[C@H](C)O2)[C@H](C)[C@@H](O[C@@H]2O[C@H](C)C[C@H](N(C)C)[C@H]2O)[C@](C)(O)C[C@@H](C)CN(CCCNC(=O)CCc2ccccc2)[C@H](C)[C@@H](O)[C@]1(C)O` registered a fraction unbound in [1] of 0.43. In addition, the CLint in the data set with Liver microsomes [2], with Liver microsomes [4] and with Liver was below 0.6 mL/min/g throughout. Further, in the data set on Plasmodium berghei [3], the Survival is -12 days. The molecule further had a bioavailability in [5] of 12.7%. The molecule also gave a half-life in data set [6] of 6.9 h. In addition, the CL free in the data set on Mus musculus was 54 mL/min/kg. This molecule returned a PPB with Plasma of 43%. Besides, the IC50 in the data set on Plasmodium falciparum is 70 nM; with HepG2, above 50000 nM. Moreover, in [8], the Vd was determined as 5 L/kg. Further, the clearance in data set [9] turned out to be 23.3 mL/min/kg.

With `CC[C@H]1OC(=O)[C@H](C)[C@@H](O[C@H]2C[C@@](C)(OC)[C@@H](O)[C@H](C)O2)[C@H](C)[C@@H](O[C@@H]2O[C@H](C)C[C@H](N(C)C)[C@H]2O)[C@](C)(O)C[C@@H](C)CN(CCCNc2ccnc3cc(Cl)ccc23)[C@H](C)[C@@H](O)[C@]1(C)O`, the fraction unbound in data set [1] was 0.42. The CLint with Liver microsomes [2], in the data set with Liver microsomes [4] and in the data set on Liver was below 0.6 mL/min/g each time. Further, the Survival with Plasmodium berghei [3] turned out to be 9 days. This molecule also came in with a bioavailability in data set [5] of 20.4%. In data set [6], this molecule showed a half-life of 17.8 h. For the same molecule, the CL free in the data set with Mus musculus turned out to be 9.5 mL/min/kg. In the data set with Plasma, this molecule showed a PPB of 43%. Moreover, the figures for the IC50 in the data set with Plasmodium falciparum and in the data set with HepG2 were 22 nM and 30000 nM, respectively. The Vd in data set [8] was determined as 2.9 L/kg. The clearance in data set [9] stood at 4 mL/min/kg.

Take `CC[C@H]1OC(=O)[C@H](C)[C@@H](O[C@H]2C[C@@](C)(OC)[C@@H](O)[C@H](C)O2)[C@H](C)[C@@H](O[C@@H]2O[C@H](C)C[C@H](N(C)C)[C@H]2O)[C@](C)(O)C[C@@H](C)CN(CCCNc2ccnc3ccccc23)[C@H](C)[C@@H](O)[C@]1(C)O` [listing 2 of 2 here]: the outcome in the data set on Plasmodium berghei [10] was inactive.

With `CC(=O)O.CC[C@H]1OC(=O)[C@H](C)[C@@H](O[C@H]2C[C@@](C)(OC)[C@@H](O)[C@H](C)O2)[C@H](C)[C@@H](O[C@@H]2O[C@H](C)C[C@H](N(C)C)[C@H]2O)[C@](C)(O)C[C@@H](C)CN(CCCNC(=O)CCc2ccccc2)[C@H](C)[C@@H](O)[C@]1(C)O`, the solubility entry in data set [11] is recorded as “>= 10 mg kg-1”.

By bioavailability is commonly meant the share of a dose that reaches the circulation, judged against a reference dose that is usually intravenous. Read a high bioavailability as much systemic uptake. Broadly, the half-life is the time needed for the level to fall by half in the phase considered. The IC50 is the concentration that gives 50% inhibition.
